Results gathered from unrelated publications.
Read-out: metabolic stability

C[C@H](C(=O)N[C@H]1COc2ccccc2[C@@H]1S(C)(=O)=O)c1ccc(F)cc1 — microsomal CLint (human, liver microsomes; 1 µM, 1 h): 3 µL/min/mg
CCCCCn1nc(C(=O)Nc2cccc3ccccc23)c2ccccc21 — microsomal CLint (male human, liver microsomes; 1 µM, pH 7.4): 410 µL/min/mg
NCCc1c[nH]c2ccc(O)cc12 — hepatocyte CLint (human, hepatocytes; 5 µM): 38.6 µL/min/10⁶ cells
C[C@H]1CN(Cc2ccc(C(F)(F)F)cc2N2CCOCC2)CCN1C(=O)n1ccc(S(=O)(=O)N(C)C)n1 — microsomal CLint (human, liver microsomes): 480 µL/min/mg
Cc1nonc1Cn1nnc2c(N3CC[C@H](O)C3)nc(C(C)(C)C)nc21 — hepatocyte CLint (human, hepatocytes): 8.1 µL/min/10⁶ cells
Cc1ccc(F)c2cc(C(=O)N[C@@H]3CCC[C@H](N4CC[C@H](N(C)S(C)(=O)=O)C4)C3)[nH]c12 — scaled CLint (human, hepatocytes; 0.5 µM, 2 h): 51 mL/min/kg
Cc1cc(C)nc(Nc2ncc(C(=O)NCCc3c(C)[nH]c4ccccc34)cn2)c1 — microsomal CLint (human, liver microsomes; 1 µM): 25 µL/min/mg
COC(=O)N[C@H](C(=O)NN(CC[C@@]1(Cc2ccccc2)C(=O)N([C@H]2c3ccccc3C[C@H]2O)C[C@@H]1O)Cc1ccc(Br)cc1)C(C)(C)C — microsomal CLint (human, liver microsomes; 1 µM, pH 7.35): > 300 µL/min/mg
Cc1ncc2n1-c1ccc(Cl)cc1C(c1ccccc1F)=NC2 — microsomal CLint (human, liver microsomes; 1 µM): > 250 µL/min/mg
CN1CCN(Cc2ccc(NC(=O)c3cncc(C#Cc4cnc(N)c5ncccc45)c3)cc2C(F)(F)F)CC1 — microsomal CLint (human, liver microsomes): 3.6 µL/min/mg
CCCCCn1cc(C(=O)Nc2cccc3ccccc23)c2ccccc21 — microsomal CLint (male human, liver microsomes; 1 µM, pH 7.4): 300 µL/min/mg
CN(C)CCc1c[nH]c2ccccc12 — hepatocyte CLint (human, hepatocytes; 0.6 µM): 19.4 µL/min/10⁶ cells
Cc1nc([C@@](C)(CC2CC2)NC(=O)c2cc(OCC(F)(F)F)c(C3CC3)cn2)no1 — hepatocyte CLint (human, hepatocytes): 17 µL/min/10⁶ cells
Cc1nc2c(=O)n(C)c(=O)nc-2n(C)n1 — microsomal CLint (human, liver microsomes): < 7.4 µL/min/mg
C#Cc1ccc2c(c1)C(c1ccccn1)=NCc1c(-c3cnco3)ncn1-2 — microsomal CLint (human, liver microsomes): 0.046 µL/min/mg
